Laboratory results reported in ChEMBL document CHEMBL1123873, “N-(heterocyclic alkyl)pyrido[2,1-b]quinazoline-8-carboxamides as orally active antiallergy agents” (J Med Chem, 1987).

What was measured:
Cavia porcellus [1] = organism: Cavia porcellus; test: Evaluated for inhibition of slow reacting substance of anaphylaxis (SRS-A) induced contractions in guinea pig ileum strips; format: functional
Summary of the method: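 Guinea pig ileum strips were contracted with SRS-A at 5.0 units/mL, the level giving 50% of maximal contraction. Each compound was tested in duplicate at three concentrations giving 10–90% inhibition. IC50 was obtained by linear regression.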

Thromboxane-A synthase = target: T1, Thromboxane-A synthase (Homo sapiens, UniProt P24557); test: Inhibition of human platelet thromboxane synthase (TXA2) was determined in human platelets
T1 sequence (P24557 whole entry): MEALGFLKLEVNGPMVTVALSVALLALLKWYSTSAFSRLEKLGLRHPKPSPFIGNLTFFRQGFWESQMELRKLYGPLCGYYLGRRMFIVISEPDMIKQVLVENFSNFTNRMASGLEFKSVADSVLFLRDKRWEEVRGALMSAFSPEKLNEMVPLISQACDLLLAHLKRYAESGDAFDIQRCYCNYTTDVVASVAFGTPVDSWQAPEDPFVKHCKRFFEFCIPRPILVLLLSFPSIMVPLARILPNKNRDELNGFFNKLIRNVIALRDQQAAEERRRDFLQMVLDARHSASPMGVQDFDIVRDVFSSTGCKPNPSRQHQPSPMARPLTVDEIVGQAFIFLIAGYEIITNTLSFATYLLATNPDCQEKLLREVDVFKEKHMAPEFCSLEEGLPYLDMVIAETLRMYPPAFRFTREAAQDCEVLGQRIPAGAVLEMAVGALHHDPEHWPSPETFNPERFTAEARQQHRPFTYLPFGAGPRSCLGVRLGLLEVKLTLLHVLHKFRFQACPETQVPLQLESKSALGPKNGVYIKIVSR
Summary of the method: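 The enzyme source was microsomal fractions of human platelets. Conversion of [14C]PGH2 to [14C]TXB2 ran 2 min at 22 °C and was then stopped. Products were ether-extracted, separated by TLC and counted. Compounds were tested in triplicate at three log-spaced concentrations, and IC50 was obtained by linear regression.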

Rattus norvegicus [2] = test: In vivo inhibition of LTE4 (leukotriene)-induced skin wheal formation in rat and percent inhibition was reported at 10 mg/Kg administered intravenously; settings: iv
Rattus norvegicus [3] = test: In vivo inhibition of LTE4 (leukotriene)-induced skin wheal formation in rat and percent inhibition was reported at 100 mg/Kg administered perorally; settings: po
Cavia porcellus [4] = test: In vivo inhibition of LTE4 (leukotriene)-induced bronchoconstrictions in guinea pig and percent inhibition was reported at 10 mg/Kg administered intravenously; format: functional; settings: iv
Summary of the method: (§1)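 Guinea pigs pretreated with propranolol were challenged with LTE4. The drug was given either 10 mg/kg iv 30 s before challenge or 100 mg/kg orally 2 h before. Bronchoconstriction was scored as percent inhibition versus control animals. Oral ID50 was calculated from varying oral doses.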

Cavia porcellus [5] = test: In vivo inhibition of LTE4 (leukotriene)-induced bronchoconstrictions in guinea pig and percent inhibition was reported at 100 mg/Kg administered perorally; format: functional; settings: po; summary of the method: as §1
Rattus norvegicus [6] = test: Compound was evaluated in vivo by rat passive cutaneous anaphylaxis test (PCA)after oral administration; settings: read-out: ID50 (the source's name)
Rattus norvegicus [7] = test: In vivo inhibition of LTE4 (leukotriene)-induced skin wheal formation in rat
Cavia porcellus [8] = test: (§2) In vivo inhibition of LTE4 (leukotriene)-induced administration; format: functional
Rattus norvegicus [9] = test: In vivo inhibition of LTE4 (leukotriene)-induced skin wheal formation in rat determined after (iv) administration of a dose of 10 mg/kg
Cavia porcellus [10] = test: In vivo inhibition of LTE4 (leukotriene)-induced bronchoconstrictions in guinea pig after oral administration; format: functional; summary of the method: as §1
Rattus norvegicus [11] = test: In vivo inhibition of LTE4 (leukotriene)-induced skin wheal formation in rat determined after (po) administration of a dose of 100 mg/Kg
Cavia porcellus [12] = test: as §2; format: functional; remark: listed apart in the source
Cavia porcellus [13] = test: In vivo inhibition of LTE4 (leukotriene)-induced bronchoconstrictions in guinea pig and ID50 was reported perorally; format: functional; summary of the method: as §1
Cavia porcellus [14] = organism: Cavia porcellus; test: Ability to inhibit bronchoconstriction in guinea pig induced by histamine
Rattus norvegicus [15] = test: Compound was evaluated in vivo by rat passive cutaneous anaphylaxis test (PCA) after oral administration; format: functional
Cavia porcellus [16] = organism: Cavia porcellus; test: Ability to inhibit bronchoconstriction induced in actively sensitized guinea pig by antigen-induced de novo biosynthesis of SRS-A; format: functional
Rattus norvegicus [17] = test: In vivo inhibition of LTE4 (leukotriene)-induced skin wheal formation in rat; remark: listed apart in the source
Cavia porcellus [18] = organism: Cavia porcellus; test: Ability to inhibit bronchoconstriction in guinea pig induced by platelet activating factor

Row | IC50 (Cavia porcellus [1]) [nM] | IC50 (Thromboxane-A synthase) [nM] | Structure (SMILES) | also measured
1 | 1000 | 600 | CC(C)c1ccc2nc3ccc(C(=O)N(C)CCCCc4cccnc4)cn3c(=O)c2c1 | 
2 |  |  | CC(C)c1ccc2nc3ccc(C(=O)O)cn3c(=O)c2c1 | ED50 (Rattus norvegicus [6]): 0.45 mg/kg
3 | 1000 | 200 | CC(C)c1ccc2nc3ccc(C(=O)NCCCCc4cccnc4)cn3c(=O)c2c1 | IC50 (Rattus norvegicus [7]): 70 mg/kg; Inhibition (Cavia porcellus [8]): 94%; inhibition in vivo at 10 mg/kg (Rattus norvegicus [9]): 60%; ID50 mg/kg (Cavia porcellus [10]): 60; inhibition in vivo at 100 mg/kg (Rattus norvegicus [11]): 61%; Inhibition (Cavia porcellus [12]): 76%
4 | 5000 | 100 | Cc1ccc2nc3ccc(C(=O)NCCCCc4cccnc4)cn3c(=O)c2c1 | 
5 | 9000 | 5000 | Cc1nccn1CCCCNC(=O)c1ccc2nc3ccc(C(C)C)cc3c(=O)n2c1 | 
6 | 8000 | 20 | O=C(NCCCCc1cccnc1)c1ccc2nc3cc(Cl)ccc3c(=O)n2c1 | 
7 | 800 | 50 | CC(C)c1ccc2nc3ccc(C(=O)NCCCCOc4cccnc4)cn3c(=O)c2c1.Cl.Cl | IC50 (Rattus norvegicus [7]): 100 mg/kg; inhibition in vivo at 10 mg/kg (Rattus norvegicus [2]): 64%; inhibition in vivo at 100 mg/kg (Rattus norvegicus [3]): 56%; inhibition in vivo at 10 mg/kg (Cavia porcellus [4]): 94%; inhibition in vivo at 100 mg/kg (Cavia porcellus [5]): 60%
8 | 5000 | 500 | CC(C)c1ccc2nc3ccc(C(=O)NC(C)(C)CCCc4cccnc4)cn3c(=O)c2c1 | 
9 | > 10000 | 200 | CC(C)c1ccc2nc3ccc(C(=O)NCCCCCCCc4cccnc4)cn3c(=O)c2c1 | 
10 | > 10000 | 20 | COc1ccc2c(=O)n3cc(C(=O)NCCCCc4cccnc4)ccc3nc2c1 | 
11 | 3000 | 50 | O=C(NCCCCc1cccnc1)c1ccc2nc3ccc(O)cc3c(=O)n2c1 | 
12 | 1000 | > 10000 | CC(C)c1ccc2nc3ccc(C(=O)NCCCCc4ccccn4)cn3c(=O)c2c1 | 
13 | > 10000 |  | O=C(O)c1ccc(OCCn2ccnc2)cc1 [DAZOXIBEN] | inhibition in vivo at 10 mg/kg (Rattus norvegicus [2]): 9%; inhibition in vivo at 100 mg/kg (Rattus norvegicus [3]): 11%; inhibition in vivo at 10 mg/kg (Cavia porcellus [4]): 88%; inhibition in vivo at 100 mg/kg (Cavia porcellus [5]): 81%
14 | > 10000 | 100 | O=C(NCCCCc1cccnc1)c1ccc2nc3ccc(Br)cc3c(=O)n2c1 | 
15 | 5000 | 20 | O=C(NCCCCc1cccnc1)c1ccc2nc3ccccc3c(=O)n2c1 | 
16 | 5000 | 600 | CC(C)c1ccc2nc3ccc(C(=O)NCCSCc4cccnc4)cn3c(=O)c2c1 | 
17 | 5000 | 300 | CC(CCc1cccnc1)NC(=O)c1ccc2nc3ccc(C(C)C)cc3c(=O)n2c1 (centres undefined) | 
18 | 1000 | 100 | CC(C)c1ccc2nc3ccc(C(=O)NCCCCCc4cccnc4)cn3c(=O)c2c1.Cl.Cl | Inhibition (Cavia porcellus [8]): 84%; inhibition in vivo at 10 mg/kg (Rattus norvegicus [2]): 61%; inhibition in vivo at 100 mg/kg (Rattus norvegicus [3]): 65%; Inhibition (Cavia porcellus [12]): 21%
19 | 10000 | 4000 | CC(C)c1ccc2nc3ccc(C(=O)NCCc4cccnc4)cn3c(=O)c2c1 | 
20 | 7000 | 100 | Cc1cc2nc3ccc(C(=O)NCCCCc4cccnc4)cn3c(=O)c2cc1C | 
21 | 1000 | 100 | CC(C)c1ccc2nc3ccc(C(=O)NCCCCc4ccncc4)cn3c(=O)c2c1.Cl.Cl | IC50 (Rattus norvegicus [7]): 90 mg/kg; inhibition in vivo at 10 mg/kg (Rattus norvegicus [2]): 54%; inhibition in vivo at 100 mg/kg (Rattus norvegicus [3]): 63%; ID50 mg/kg (Cavia porcellus [13]): 57; inhibition in vivo at 10 mg/kg (Cavia porcellus [4]): 89%; inhibition in vivo at 100 mg/kg (Cavia porcellus [5]): 73%
22 | 9000 | 300 | O=C(NCCCCc1cccnc1)c1ccc2nc3cc4c(cc3c(=O)n2c1)CCCC4 | 
23 | 10000 | 60 | CC(C)Oc1ccc2nc3ccc(C(=O)NCCCCc4cccnc4)cn3c(=O)c2c1 | 
24 | 1000 | 200 | CC(C)c1ccc2nc3ccc(C(=O)NCCCCn4ccnc4)cn3c(=O)c2c1.Cl.Cl | ID50 mg/kg (Cavia porcellus [14]): 39; ID50 mg/kg (Rattus norvegicus [15]): 20; ID50 mg/kg (Cavia porcellus [16]): 50; IC50 (Rattus norvegicus [17]): 46 mg/kg; inhibition in vivo at 10 mg/kg (Rattus norvegicus [2]): 26%; inhibition in vivo at 100 mg/kg (Rattus norvegicus [3]): 63%; ID50 mg/kg (Cavia porcellus [13]): 47; inhibition in vivo at 10 mg/kg (Cavia porcellus [4]): 87%; inhibition in vivo at 100 mg/kg (Cavia porcellus [5]): 87%; ID50 mg/kg (Cavia porcellus [18]): 13
25 | 5000 | 100 | CC(C)c1ccc2nc3ccc(C(=O)NCCCc4cccnc4)cn3c(=O)c2c1 | 
26 | 1000 |  | CC(C)c1ccc2nc3ccc(C(=O)NCCCCCCc4cccnc4)cn3c(=O)c2c1 | inhibition in vivo at 10 mg/kg (Rattus norvegicus [2]): 70%; inhibition in vivo at 100 mg/kg (Rattus norvegicus [3]): 62%; inhibition in vivo at 10 mg/kg (Cavia porcellus [4]): 71%; inhibition in vivo at 100 mg/kg (Cavia porcellus [5]): 28%
27 | 8000 | 1000 | CC(CCCc1cccnc1)NC(=O)c1ccc2nc3ccc(C(C)C)cc3c(=O)n2c1 (centres undefined) | 
28 | 5000 | 200 | CC(C)c1ccc2nc3ccc(C(=O)NCCCCc4cncnc4)cn3c(=O)c2c1 | 
29 | 10000 | 200 | COc1ccc2nc3ccc(C(=O)NCCCCc4cccnc4)cn3c(=O)c2c1 | 

Row | Structure (SMILES) | IC50 (Cavia porcellus [1]) [nM] | IC50 (Thromboxane-A synthase) [nM] | also measured
30 | CCCc1c(OCC(O)COc2ccc3c(=O)cc(C(=O)O)oc3c2CCC)ccc(C(C)=O)c1O (centres undefined) [FPL-55712] |  | 10000 | inhibition in vivo at 10 mg/kg (Rattus norvegicus [2]): 88%; inhibition in vivo at 100 mg/kg (Rattus norvegicus [3]): 2%; inhibition in vivo at 10 mg/kg (Cavia porcellus [4]): 98%; inhibition in vivo at 100 mg/kg (Cavia porcellus [5]): 23%
